{"data": "Results collected from several papers", "observed": "cell growth or viability", "note": "Lines come from different studies, so protocols differ."}
{"Structure (SMILES)": "C[C@@H]1[C@H](O)[C@@H](C)/C=C/C=C/C=C/C=C/C=C/C=C/C=C/[C@H](O[C@@H]2O[C@H](C)[C@@H](O)[C@H](N)[C@@H]2O)C[C@@H]2O[C@](O)(C[C@@H](O)C[C@@H](O)[C@H](O)CC[C@@H](O)C[C@@H](O)CC(=O)O[C@H]1C)C[C@H](O)[C@H]2C(=O)O", "cell line": "DH82", "test": "MTS", "setting": "200 µM, 72 h", "quantity": "inhibition", "result": "42%"}
{"Structure (SMILES)": "COc1ccc(NC(=O)c2c(Nc3ccccc3)sc(C(=O)NN=Cc3ccc(C)cc3)c2NC(C)=O)cc1", "cell line": "HCT-116", "test": "SRB", "setting": "10 nM, 48 h", "quantity": "viability", "result": "90.2%"}
{"Structure (SMILES)": "CCOC(=O)c1c(C)ncn1CC(c1cn(C)c2ccc([N+](=O)[O-])cc12)c1cn(C)c2ccc([N+](=O)[O-])cc12", "cell line": "DH82", "test": "MTS", "setting": "20 µM, 24 h", "quantity": "inhibition", "result": "20.5%"}
{"Structure (SMILES)": "COCCn1cc(C#Cc2cc(C(=O)NCc3ccsc3)ccc2C)c2c(N)ncnc21", "cell line": "32D", "quantity": "GI50", "result": "> 3000 nM"}
{"Structure (SMILES)": "COc1ccc(NC(=O)c2c(Nc3ccccc3)sc(C#N)c2NC(=O)CNc2ccc(C)cc2)cc1", "cell line": "HCT-116", "test": "SRB", "setting": "10 nM, 48 h", "quantity": "viability", "result": "92.4%"}
{"Structure (SMILES)": "FC1CCN(C2(CNCc3ccc(-c4ccccc4Cl)o3)COC2)C1 (stereo not shown)", "cell line": "U-87 MG", "setting": "30 µM, 48 h", "quantity": "viability", "result": "45.4%"}
{"Structure (SMILES)": "COc1ccc(-c2ccc(-c3ccc(C(=N)N)nc3)s2)cc1", "cell line": "EKVX", "test": "SRB", "quantity": "GI50", "result": "1700 nM"}
{"Structure (SMILES)": "COc1ccc(NC(=O)c2c(Nc3ccccc3)sc(C#N)c2NC(=O)CNc2ccccc2[N+](=O)[O-])cc1", "cell line": "HCT-116", "test": "SRB", "setting": "10 µM, 48 h", "quantity": "viability", "result": "72.7%"}
{"Structure (SMILES)": "COc1ccc2occ(/C=C/c3cc(OC)c(OC)c(OC)c3)c(=O)c2c1", "cell line": "HSC-2", "test": "MTT", "setting": "7 h", "quantity": "CC50", "result": "20 µM"}
{"Structure (SMILES)": "COc1cc(-c2ccc(-c3ccc(C(=N)N)nc3)s2)cc(OC)c1OC", "cell line": "EKVX", "test": "SRB", "quantity": "GI50", "result": "5190 nM"}
{"Structure (SMILES)": "COC(=O)c1c(C)ncn1CC(c1c[nH]c2ccc(C)cc12)c1c[nH]c2ccc(C)cc12", "cell line": "DH82", "test": "MTS", "setting": "20 µM, 24 h", "quantity": "inhibition", "result": "11.3%"}
{"Structure (SMILES)": "CC(C)Cc1nn(C)c(=O)c2c(SCCCO)n(Cc3cnc(Cl)c4ccccc34)cc12", "cell line": "Raji", "test": "MTT", "setting": "96 h", "quantity": "EC50", "result": "60 nM"}
{"Structure (SMILES)": "COc1ccc2occ(/C=C/c3ccc(O)cc3)c(=O)c2c1", "cell line": "HSC-2", "test": "MTT", "setting": "6.7 h", "quantity": "CC50", "result": "9.5 µM"}
{"Structure (SMILES)": "COc1ccc(NCC(=O)Nc2c(C#N)sc(Nc3ccccc3)c2C(=O)Nc2ccc(OC)cc2)cc1", "cell line": "HCT-116", "test": "SRB", "setting": "1 nM, 48 h", "quantity": "viability", "result": "99.5%"}
{"Structure (SMILES)": "CC(C)Cc1nn(C)c(=O)c2c(SCCCO)n(Cc3ccnc(NCCCCCN)c3)cc12", "cell line": "Raji", "test": "MTT", "setting": "96 h", "quantity": "EC50", "result": "690 nM"}
{"Structure (SMILES)": "CCCCCCCCCCCCCCCCOP(=O)([O-])OCC[N+](C)(C)C", "cell line": "DH82", "test": "MTS", "setting": "20 µM, 24 h", "quantity": "inhibition", "result": "43.9%"}
{"Structure (SMILES)": "COc1ccc(NC(=O)c2c(Nc3ccccc3)sc(C(=O)NN=Cc3ccccc3)c2NC(C)=O)cc1", "cell line": "HCT-116", "test": "SRB", "setting": "1 nM, 48 h", "quantity": "viability", "result": "101%"}
{"Structure (SMILES)": "Cc1ccc(C(=O)NCc2ccsc2)cc1C#Cc1cn(C)c2ncnc(N)c12", "cell line": "32D", "quantity": "GI50", "result": "106 nM"}
{"Structure (SMILES)": "C=CC(=O)N1CCC[C@@H](n2nc(-c3ccc(Oc4ccccc4)cc3)c3c(N)ncnc32)C1", "cell line": "DOHH-2", "test": "ATP luminescence", "setting": "72 h", "quantity": "GI50", "result": "17000 nM"}
{"Structure (SMILES)": "COc1ccc(NC(=O)c2c(Nc3ccccc3)sc(C#N)c2NC(=O)CNc2ccccc2Cl)cc1", "cell line": "HCT-116", "test": "SRB", "setting": "10 µM, 48 h", "quantity": "viability", "result": "62.9%"}
{"Structure (SMILES)": "Cc1ccc(C(=O)NCc2ccsc2)cc1C#Cc1cn(C2CCC2)c2ncnc(N)c12", "cell line": "32D", "quantity": "GI50", "result": "> 1000 nM"}
{"Structure (SMILES)": "c1ccc(-c2ccc(CNCC3(N4CCCC4)COC3)s2)cc1", "cell line": "U-87 MG", "setting": "30 µM, 48 h", "quantity": "viability", "result": "55.6%"}
{"Structure (SMILES)": "COc1cccc(Oc2ccccc2NC(=O)CNC(=O)c2cccc3ccccc23)c1", "cell line": "EKVX", "test": "SRB", "setting": "48 h", "quantity": "GI50", "result": "1290 nM"}
{"Structure (SMILES)": "COc1ccc(C=NNC(=O)c2sc(Nc3ccccc3)c(C(=O)Nc3ccc(OC)cc3)c2NC(C)=O)cc1", "cell line": "HCT-116", "test": "SRB", "setting": "1 µM, 48 h", "quantity": "viability", "result": "59.4%"}
{"Structure (SMILES)": "COc1ccc(/C=C/c2coc3ccc(OC)cc3c2=O)cc1", "cell line": "HSC-2", "test": "MTT", "setting": "23 h", "quantity": "CC50", "result": "2.6 µM"}
{"Structure (SMILES)": "COc1ccc(NC(=O)c2c(Nc3ccccc3)sc(C#N)c2NC(=O)CNc2ccccc2)cc1", "cell line": "HCT-116", "test": "SRB", "setting": "10 µM, 48 h", "quantity": "viability", "result": "87.2%"}
{"Structure (SMILES)": "CC(C)Cc1nn(C)c(=O)c2c(SCCCO)n(Cc3ccc(Cl)nc3)cc12", "cell line": "Raji", "test": "MTT", "setting": "96 h", "quantity": "EC50", "result": "1000 nM"}
{"Structure (SMILES)": "Cn1nnc2c(C(N)=O)ncn2c1=O", "cell line": "KATO3", "quantity": "EC50", "result": "592000 nM"}
